Test results as given in the M2OR odorant receptor database.

Target: UniProt Q9WVD7
Conditions: stereoisomer not certain
Outline: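 Transient luciferase assays in mammalian cell lines were common, though methods varied by source. The values come from published papers and their supplementary material, with extra details from the original authors when needed. Responsive refers to a measured signal the original authors judged statistically different from baseline, and non-responsive (inactive) to the remainder.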
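Also: active if original authors judged signal statistically different from baseline.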

UniProt Q9WVD7, sequence (Q9WVD7 as listed by the source): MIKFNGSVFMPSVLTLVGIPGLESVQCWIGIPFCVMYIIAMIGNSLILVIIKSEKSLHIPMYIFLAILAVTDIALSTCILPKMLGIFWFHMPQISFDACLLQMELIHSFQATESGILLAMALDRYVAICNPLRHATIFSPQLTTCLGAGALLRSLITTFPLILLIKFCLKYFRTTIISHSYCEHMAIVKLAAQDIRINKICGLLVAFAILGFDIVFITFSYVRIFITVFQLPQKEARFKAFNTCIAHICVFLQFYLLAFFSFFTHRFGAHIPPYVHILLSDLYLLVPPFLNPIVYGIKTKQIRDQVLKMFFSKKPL

## O=C(O)CCCCCCCBr
  odorant receptor agonist call: active
